From ChEMBL document CHEMBL1146878, “A novel class of AMPA receptor allosteric modulators. Part 1: design, synthesis, and SAR of 3-aryl-4-cyano-5-substituted-heteroaryl-2-carboxylic acid derivatives” (Bioorg Med Chem Lett, 2006)
pEC50: −log10 of the molar value.

Assays:
Type in all cases: functional, cell-based
Glutamate receptor 2 [1] = biological target: T1, Glutamate receptor 2 (Homo sapiens, UniProt P42262); assay: Activity against human GLUR2 flip expressed in HEK293 cells assessed as glutamate-stimulated calcium influx by FLIPR assay
T1 sequence (P42262 whole entry): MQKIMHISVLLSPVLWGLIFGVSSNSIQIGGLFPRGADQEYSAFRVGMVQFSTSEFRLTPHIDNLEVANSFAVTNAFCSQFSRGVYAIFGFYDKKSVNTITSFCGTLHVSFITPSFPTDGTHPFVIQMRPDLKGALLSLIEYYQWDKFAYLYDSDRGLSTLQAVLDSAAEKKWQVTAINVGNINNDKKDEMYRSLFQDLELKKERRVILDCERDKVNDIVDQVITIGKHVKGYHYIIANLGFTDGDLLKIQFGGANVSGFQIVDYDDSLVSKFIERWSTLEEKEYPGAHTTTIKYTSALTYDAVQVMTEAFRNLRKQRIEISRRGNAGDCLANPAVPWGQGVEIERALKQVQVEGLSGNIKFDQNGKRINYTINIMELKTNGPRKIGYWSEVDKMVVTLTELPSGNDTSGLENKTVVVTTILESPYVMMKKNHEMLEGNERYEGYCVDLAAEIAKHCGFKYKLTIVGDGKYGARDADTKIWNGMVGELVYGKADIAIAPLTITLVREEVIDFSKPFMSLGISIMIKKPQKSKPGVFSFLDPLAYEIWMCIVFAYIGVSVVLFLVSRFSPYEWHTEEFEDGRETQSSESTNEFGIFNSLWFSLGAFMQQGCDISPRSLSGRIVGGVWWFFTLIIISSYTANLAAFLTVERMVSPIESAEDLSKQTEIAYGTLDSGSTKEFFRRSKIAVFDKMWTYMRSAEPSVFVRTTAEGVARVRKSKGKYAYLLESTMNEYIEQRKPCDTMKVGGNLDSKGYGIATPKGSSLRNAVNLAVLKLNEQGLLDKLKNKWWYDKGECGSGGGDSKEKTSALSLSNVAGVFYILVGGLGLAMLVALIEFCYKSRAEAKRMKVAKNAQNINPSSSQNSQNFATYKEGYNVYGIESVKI

Glutamate receptor 4 [2] = biological target: T2, Glutamate receptor 4 (Homo sapiens, UniProt P48058); assay: Activity against human GLUR4 flop expressed in HEK293 cells assessed as glutamate-stimulated calcium influx by FLIPR assay
T2 sequence (P48058 whole entry, canonical isoform): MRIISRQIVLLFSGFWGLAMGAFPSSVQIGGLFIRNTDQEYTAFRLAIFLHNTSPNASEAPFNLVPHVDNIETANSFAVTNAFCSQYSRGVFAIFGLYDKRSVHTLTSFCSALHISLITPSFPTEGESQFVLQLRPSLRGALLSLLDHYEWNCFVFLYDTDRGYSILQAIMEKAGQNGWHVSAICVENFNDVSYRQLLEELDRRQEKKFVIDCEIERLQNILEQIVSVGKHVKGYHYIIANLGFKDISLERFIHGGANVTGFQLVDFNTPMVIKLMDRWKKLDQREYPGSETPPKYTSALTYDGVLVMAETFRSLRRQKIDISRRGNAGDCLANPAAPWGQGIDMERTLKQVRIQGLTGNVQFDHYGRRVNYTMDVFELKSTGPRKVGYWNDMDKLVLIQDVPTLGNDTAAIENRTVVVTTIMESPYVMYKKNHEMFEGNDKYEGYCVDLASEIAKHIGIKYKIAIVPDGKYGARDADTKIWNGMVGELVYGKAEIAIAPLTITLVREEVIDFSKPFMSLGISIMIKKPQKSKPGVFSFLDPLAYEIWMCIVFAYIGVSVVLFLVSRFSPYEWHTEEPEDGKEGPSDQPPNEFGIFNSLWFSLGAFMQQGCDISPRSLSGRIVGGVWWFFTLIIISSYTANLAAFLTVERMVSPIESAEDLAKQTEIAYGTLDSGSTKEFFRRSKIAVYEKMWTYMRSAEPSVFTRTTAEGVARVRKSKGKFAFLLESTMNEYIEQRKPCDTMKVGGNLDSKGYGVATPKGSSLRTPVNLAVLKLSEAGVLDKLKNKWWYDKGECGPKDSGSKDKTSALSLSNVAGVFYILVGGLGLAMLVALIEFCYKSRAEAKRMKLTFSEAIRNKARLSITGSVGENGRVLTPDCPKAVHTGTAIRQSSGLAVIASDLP
Procedure, shortened: (§1)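 Stably transfected HEK-293 cells expressing homomeric GluR4 (flip or flop splice form) loaded with 8 µM Fluo3-AM for 60 min in HEPES-buffered saline (5 mM CaCl2, 5.5 mM glucose). Compounds from DMSO (0.1–3 µM) co-applied with 100 µM glutamate; calcium influx read by FLIPR. Duplicate 10-point curves; response expressed as % of 100 µM cyclothiazide, EC50 calculated.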

Glutamate receptor 4 [3] = biological target: T2, Glutamate receptor 4; assay: Activity against human GLUR4 flip expressed in HEK293 cells assessed as glutamate-stimulated calcium influx by FLIPR assay; procedure, shortened: as §1
Glutamate receptor 2 [4] = biological target: T1, Glutamate receptor 2; assay: Activity against human GLUR2 flop expressed in HEK293 cells assessed as glutamate-stimulated calcium influx by FLIPR assay

CCc1sc(C(=O)O)c(-c2ccc(C(C)(C)C)cc2)c1C#N
pEC50 (Glutamate receptor 2 [1]): 7.33
pEC50 (Glutamate receptor 4 [2]): 5.91
pEC50 (Glutamate receptor 4 [3]): 6.74
pEC50 (Glutamate receptor 2 [4]): 6.67

CCCSc1sc(C(=O)O)c(-c2ccc(C(C)(C)C)cc2)c1C#N
pEC50 (Glutamate receptor 4 [2]): < 5.52
pEC50 (Glutamate receptor 4 [3]): 5.54

CSc1oc(C(=O)O)c(-c2ccc(C(C)(C)C)cc2)c1C#N
pEC50 (Glutamate receptor 4 [2]): < 5.52
pEC50 (Glutamate receptor 4 [3]): 5.70

CC(C)(C)c1ccc(-c2c(C(=O)O)sc(C(F)(F)F)c2C#N)cc1
pEC50 (Glutamate receptor 2 [1]): 7.11
pEC50 (Glutamate receptor 4 [2]): 6.31
pEC50 (Glutamate receptor 4 [3]): 6.56
pEC50 (Glutamate receptor 2 [4]): 6.64

CC(C)(C)c1ccc(-c2c(C(=O)O)sc(Sc3ccccc3)c2C#N)cc1
pEC50 (Glutamate receptor 4 [2]): < 5.52
pEC50 (Glutamate receptor 4 [3]): < 5.52

CN(C)c1sc(C(=O)O)c(-c2ccc(C(C)(C)C)cc2)c1C#N
pEC50 (Glutamate receptor 2 [1]): 6.75
pEC50 (Glutamate receptor 4 [2]): < 5.52
pEC50 (Glutamate receptor 4 [3]): 6.32
pEC50 (Glutamate receptor 2 [4]): 5.54

CC(C)(C)c1ccc(-c2c(C(=O)O)sc(S(C)(=O)=O)c2C#N)cc1
pEC50 (Glutamate receptor 2 [1]): 6.48
pEC50 (Glutamate receptor 4 [2]): < 5.52
pEC50 (Glutamate receptor 4 [3]): 6.20
pEC50 (Glutamate receptor 2 [4]): 5.74

CCSc1sc(C(=O)O)c(-c2ccc(C(C)(C)C)cc2)c1C#N
pEC50 (Glutamate receptor 4 [2]): < 5.52
pEC50 (Glutamate receptor 4 [3]): 6.36

CSc1c(C#N)c(-c2ccc(C(C)(C)C)cc2)c(C(=O)O)n1C
pEC50 (Glutamate receptor 2 [1]): 6.16
pEC50 (Glutamate receptor 4 [2]): 5.85
pEC50 (Glutamate receptor 4 [3]): 6.26
pEC50 (Glutamate receptor 2 [4]): 6.18

CC(C)Sc1sc(C(=O)O)c(-c2ccc(C(C)(C)C)cc2)c1C#N
pEC50 (Glutamate receptor 4 [2]): < 5.52
pEC50 (Glutamate receptor 4 [3]): 5.73

CSc1sc(C(=O)O)c(-c2ccc(-c3ccccc3)cc2)c1C#N
pEC50 (Glutamate receptor 4 [2]): < 5.52
pEC50 (Glutamate receptor 4 [3]): 6.10

CCOC(=O)c1sc(SC)c(C#N)c1-c1ccc(C(C)(C)C)cc1
pEC50 (Glutamate receptor 2 [1]): < 5.52
pEC50 (Glutamate receptor 4 [2]): < 5.52
pEC50 (Glutamate receptor 4 [3]): < 5.52
pEC50 (Glutamate receptor 2 [4]): < 5.52

C[S+]([O-])c1sc(C(=O)O)c(-c2ccc(C(C)(C)C)cc2)c1C#N (stereo not given)
pEC50 (Glutamate receptor 4 [2]): < 5.52
pEC50 (Glutamate receptor 4 [3]): 6.31

CC(CNS(=O)(=O)C(C)C)c1ccc(-c2ccc(C#N)cc2)cc1 (stereo not given)
pEC50 (Glutamate receptor 2 [1]): 6.25
pEC50 (Glutamate receptor 4 [2]): 5.97
pEC50 (Glutamate receptor 4 [3]): 6.38
pEC50 (Glutamate receptor 2 [4]): 5.72

CC(C)(C)c1ccc(-c2c(C#N)csc2C(=O)O)cc1
pEC50 (Glutamate receptor 2 [1]): < 5.52
pEC50 (Glutamate receptor 4 [2]): < 5.52
pEC50 (Glutamate receptor 4 [3]): < 5.52
pEC50 (Glutamate receptor 2 [4]): < 5.52

CC(C)(C)c1ccc(-c2c(C(=O)O)sc(N3CCCC3)c2C#N)cc1
pEC50 (Glutamate receptor 2 [1]): 5.94
pEC50 (Glutamate receptor 4 [2]): < 5.52
pEC50 (Glutamate receptor 4 [3]): 6.00
pEC50 (Glutamate receptor 2 [4]): 5.61
